Published values collected from several papers.
Protocols differ between the studies behind these lines.
ADRA1D: Alpha-1D adrenergic receptor (ADRA1D, Homo sapiens, UniProt P25100)
PTGS2: Prostaglandin G/H synthase 2 (PTGS2, Homo sapiens, UniProt P35354)
CASP7: Caspase-7 (CASP7, Homo sapiens, UniProt P55210)
Dipeptidyl peptidase 2: Dipeptidyl peptidase 2 (Homo sapiens, UniProt Q9UHL4)

CC(C)Cn1cnc2c(N)nc3ccccc3c21  inhibition (ADRA1D; ligand displacement, radioligand; 10 µM): 76%
NS(=O)(=O)c1ccc(-c2ncc(Cl)cc2-c2nc3ccccc3s2)cc1  inhibition (PTGS2; enzyme activity, inhibitor, absorbance; 10 µM): 100%
OC(c1ccc(F)cc1)C(F)(F)CCN1CCC(O)(c2ccc(Cl)cc2)CC1 (racemic)  inhibition (Sigma non-opioid intracellular receptor 1 (SIGMAR1, Cavia porcellus, UniProt Q60492); ligand displacement, radioligand; 10 µM): > 50%
Cc1ccc(-c2nc3ccccc3s2)c(-c2ccc(S(N)(=O)=O)cc2)c1  inhibition (PTGS2; enzyme activity, inhibitor, absorbance; 10 µM): 87.3%
CN(C)C(=O)COC(=O)Cc1ccc(OC(=O)c2ccc(NC(=N)N)cc2)cc1  inhibition (Ubiquitin carboxyl-terminal hydrolase isozyme L3 (UCHL3, Homo sapiens, UniProt P15374); enzyme activity, inhibitor; 10 µM): 3%
Nc1ccc(-c2ccccc2)c(-c2nc3ccccc3s2)c1  inhibition (PTGS2; enzyme activity, inhibitor, absorbance; 10 µM): 12.4%
Cn1cc(-c2cccc(N3CCc4c(sc5c4CC(C)(C)C5)C3=O)c2CO)cc(Nc2ccncn2)c1=O  inhibition (Protein kinase C zeta type (PRKCZ, Homo sapiens, UniProt Q05513); enzyme activity, inhibitor; 1 µM): 10%
CC(=O)N[C@@H](CC(=O)O)C(=O)N[C@@H](CC(N)=O)C(=O)N[C@@H](CC(C)C)C(=O)N[C@H](C=O)CC(=O)O  inhibition (CASP7; enzyme activity, inhibitor; 5 nM): 8%
CC(C)C[C@H](NC(=O)[C@H](Cc1ccccc1)NC(=O)c1cnccn1)B(O)O  inhibition (Serine protease HTRA2, mitochondrial (HTRA2, Homo sapiens, UniProt O43464); enzyme activity, inhibitor; 33 µM): < 5%
Cn1cc(-c2cc(F)cc(N3CCn4c(cc5c4CCCC5)C3=O)c2CO)cc(Nc2ccc(N3CCN(C4COC4)CC3)cn2)c1=O  inhibition (Dual specificity tyrosine-phosphorylation-regulated kinase 3 (DYRK3, Homo sapiens, UniProt O43781); enzyme activity, inhibitor; 0.1 µM): 5%
CCN(CC)CCCC[C@H](NC(=O)[C@H](CC(C)C)NC(=O)[C@H](C)NC(=O)[C@H](Cc1ccccc1)NC(=O)c1ccc(C(C)(C)C)cc1)C(=O)N[C@@H](CO)C(=O)OC  inhibition (5-hydroxytryptamine receptor 1B (Htr1b, Rattus norvegicus, UniProt P28564); ligand displacement, radioligand; 10 µM): -11%
Oc1ccc(-c2ncccc2-c2nc3ccccc3s2)cc1  inhibition (PTGS2; enzyme activity, inhibitor, absorbance; 10 µM): 8%
CC(C)N1CCC[C@H]1CNC(=O)c1cn(C2CCCC2)c(=O)c2c1c1ccccc1n2C  inhibition (ADRA1D; ligand displacement, radioligand; 10 µM): 9%
Cc1ccc(-c2nc3ccccc3s2)c(-c2ccc(O)cc2)c1  inhibition (PTGS2; enzyme activity, inhibitor, absorbance; 10 µM): 35.4%
N=C(N)c1ccc2cc(OC(=O)c3ccc(N=C(N)N)cc3)ccc2c1  inhibition (Dipeptidyl peptidase 2; enzyme activity, inhibitor; 10 µM): 29%
Cc1ccc(-c2nc3ccccc3s2)c(-c2cccc(O)c2)c1  inhibition (PTGS2; enzyme activity, inhibitor, absorbance; 10 µM): 29%
N#Cc1ccc(NCCNCC(=O)N2N=CCC2C#N)nc1 (centres unmarked)  inhibition (Dipeptidyl peptidase 2; enzyme activity, inhibitor; 100 µM): 77%
C#Cc1n[nH]c2c(-c3cn(C(C)c4ccccn4)c(=O)[nH]c3=O)cc(F)cc12 (centres unmarked)  inhibition (Ribosomal protein S6 kinase beta-1 (RPS6KB1, Homo sapiens, UniProt P23443); enzyme activity, inhibitor; 1 µM): -2.1%
O=C(Nc1cccnn1)N1CCN([C@@H]2CCOc3cc(C(F)(F)F)ccc32)CC1  inhibition (Melanocyte-stimulating hormone receptor (Mc1r, Mus musculus, UniProt Q01727); cell-free assay; 20 µM): 0%
CCOC(=O)c1ccc(OC(=O)CCCCCNC(=N)N)cc1  inhibition (CASP7; enzyme activity, inhibitor; 10 µM): 1%
